TDP2 inh = blocks human TDP2 phosphodiesterase activity | O95551 | inhibition, % at 12.8 µM | 0.34% of 370,000 active | recombinant TDP2, T5PNP hydrolysis, p-nitrophenol absorbance 415 nm;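 active = inhibition above the mean of all tested compounds plus 3 SD, set per campaign, cut at about 25% in these data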;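 note: 0% = DMSO with enzyme and 100% = buffer with substrate but no TDP2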
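Read-out basis: percent inhibition. System: recombinant human TDP2. Buffer or medium: Mg2+-containing Tris-HCl buffer, pH 7.5. Repeats: single replicate. Timing: reaction 2 h, 37 °C. Benchmarks: high control without enzyme, low control DMSO plus TDP2. Probe or stimulus: 5 mM T5PNP. Doses: 12.8 µM only. Measured by: epi absorbance of p-nitrophenol freed from T5PNP by hydrolysis.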
LEDGF integ inh = blocks HIV-1 LEDGF/p75-dependent DNA integration. inhibition, % at 3.7 µM. 0.64% of 370,000 active. TR-FRET IN-LEDGF/p75 DNA integration, Eu/Cy5;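 active = inhibition above the screen-wide mean plus 3 SD, cut at about 13% in these data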;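 note: signal is the Cy5 over europium emission ratio at 671 and 618 nm; 0% = plate median of compound wells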
MBD2 DNA inh = inhibitors of human MBD2 binding to methylated oligonucleotide | 0.31% of 370,000 active | Q9UBB5 | AID 686964 | TR-FRET | inhibition, % at 4.4 µM; in the data active = inhibition above about 13%
UHRF1 MBD2 ctr = UHRF1 methyl-DNA binding inhibition; Q96T88; UHRF1 binding to methylated oligo, TR-FRET; inhibition, % at 4.4 µM; 0.75% of 370,000 active; AID 687016; in the data active = inhibition above about 21%;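 note: UHRF1 SRA domain binding a hemimethylated CpG hairpin DNA probe; 0% = median of test compound wells and 100% = reference inhibitor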
Target sequence (Q96T88 whole entry, looked up, the tested form may be a part): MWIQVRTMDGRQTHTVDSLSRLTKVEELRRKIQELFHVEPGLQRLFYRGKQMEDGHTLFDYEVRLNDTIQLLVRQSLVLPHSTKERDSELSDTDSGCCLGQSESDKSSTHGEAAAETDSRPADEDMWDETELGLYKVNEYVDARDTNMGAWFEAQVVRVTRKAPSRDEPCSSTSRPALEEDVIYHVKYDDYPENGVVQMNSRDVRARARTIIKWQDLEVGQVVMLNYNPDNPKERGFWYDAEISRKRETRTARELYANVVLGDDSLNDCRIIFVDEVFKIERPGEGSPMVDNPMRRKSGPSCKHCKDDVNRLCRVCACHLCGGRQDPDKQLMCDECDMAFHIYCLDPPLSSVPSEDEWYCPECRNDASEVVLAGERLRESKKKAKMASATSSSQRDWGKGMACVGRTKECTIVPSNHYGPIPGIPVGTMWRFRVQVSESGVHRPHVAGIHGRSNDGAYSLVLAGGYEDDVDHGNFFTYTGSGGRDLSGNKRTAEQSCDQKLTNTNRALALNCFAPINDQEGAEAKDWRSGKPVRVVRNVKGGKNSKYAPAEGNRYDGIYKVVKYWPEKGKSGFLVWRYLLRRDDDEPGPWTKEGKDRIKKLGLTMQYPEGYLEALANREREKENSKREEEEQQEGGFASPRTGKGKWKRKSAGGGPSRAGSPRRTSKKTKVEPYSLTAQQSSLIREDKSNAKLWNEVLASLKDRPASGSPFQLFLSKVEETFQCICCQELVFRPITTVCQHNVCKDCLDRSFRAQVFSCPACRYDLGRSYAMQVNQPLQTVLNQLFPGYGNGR
Numbers without * were called inactive. Only some compounds are listed: those with a hit (about 1.6% of all), similar ones and a draw of the others.

SMILES	TDP2 inh	LEDGF integ inh	MBD2 DNA inh	UHRF1 MBD2 ctr
COc1ccccc1NC(=O)CSc1nnc(CCC(=O)Nc2ccccc2F)n1C	5	-1	4	21*
Cc1onc(-c2ccccc2Cl)c1C(=O)N1CCC(C(N)=O)CC1	-19	-8	1	7
O=C(COC(=O)c1ccccc1Cl)Nc1cccnc1Cl	-4	-1	-2	-1
CCCN(CC1CC1)C(=O)CSc1nnc(-c2ccncc2)n1-c1ccc(OC)cc1	5	0	0	-2
O=[N+]([O-])c1ccc(OCCCN2CCC(C(O)(c3ccccc3)c3ccccc3)CC2)c(Cl)c1	-9	3	-5	-2
O=C(Nc1nc(-c2cc(Cl)sc2Cl)cs1)c1ccc(Br)s1	6	1	21*	2
CSc1nccc(-c2nn(-c3ccc(C)cc3)ccc2=O)n1	4	3	9	23*
COc1ccc(NC(=O)Nc2ccccc2OC)cc1	2	-2	-3	-12
CCCCC(C(=O)NC(=O)NCc1ccccc1)N1C(=O)c2ccccc2C1=O (configuration not stated)	10	2	12	23*
C#CCN(C)S(=O)(=O)c1ccc(N2CCCC2)cc1Br	2	-4	0	-1
C=CC[C@@H]1NN2C(=O)[C@@H](CCc3ccccc3)[C@@H]3c4ccccc4C=NN3[C@@H]2c2ccccc21	11	2	5	83*
CN1CCN(S(=O)(=O)c2cccc(C(=O)N3CCN(c4ccccc4)CC3)c2)CC1	0	-2	4	49*
CCN(CC)Cc1c(O)ccc2c1O/C(=C\C=C\c1ccccc1)C2=O	-15	4	-6	-11
COc1ccc(NS(=O)(=O)c2cc(NC(=O)c3ccc(=O)[nH]n3)ccc2N2CCOCC2)cc1	7	-2	0	29*
COc1ccc(OC)c(COC(=O)c2cccc(S(=O)(=O)N3CCCCC3)c2)c1	-4	-6	6	21*
N/C(=N\OC(=O)c1cc([N+](=O)[O-])ccc1Cl)c1ccccn1	7	-1	-6	46*
c1cc(N2CCCCC2)nc(N2CCCCC2)n1	-4	3	3	4
COC(=O)[C@@]12CCCCC3=C1N(CCC3)C(=O)[C@H]2CC(=O)NCCCCc1ccccc1	0	0	3	-1
C#CCOCCOCCOCCNc1nc(N2CCOCC2)nc(N2CCN(C(=O)CCCCCCCCCCNC(=O)[C@@H]([C@H](C)CC)n3cc(CCCCCN)nn3)CC2)n1	22	6	8	22*
Cc1cc(CN2CCCC(CO)(Cc3cccc(Cl)c3)C2)n[nH]1 (configuration not stated)	-9	4	3	24*
Cc1ccc(C2=NN(CCC(=O)NC3CCCC3)C(=O)CC2)cc1	17	8	2	23*
CC(=O)c1cc(C)c(OCc2cn(CC(=O)c3ccc(O)cc3)nn2)c(C)c1	-4	5	9	21*
CCNC(=O)N1CCN(c2ccc(N3CCN(C(=O)NCC)[C@@H](C)C3)c(C)c2)[C@@H](C)C1	9	2	2	-3
CCOc1ccc(NC(=O)N2CCC(C(=O)c3ccc(F)cc3)CC2)cc1	-11	-1	8	21*
CCOc1ncccc1C(=O)N1CCN(C(=O)c2ccccc2)CC1	0	2	13	21*
SMILES	TDP2 inh	LEDGF integ inh	MBD2 DNA inh	UHRF1 MBD2 ctr
CC(C)C(=O)Nc1c(-c2cccc(Cl)c2)c(=O)c2ccccc2n1C	-3	-2	-5	1
C=CCN(CC#Cc1cccnc1)Cc1ccc(OC)cc1OC	10	-1	0	-1
COc1ccccc1NC(=S)OCCN1CCCC12CCC(c1ccccc1)CC2 (configuration not stated)	-4	2	8	2
C[C@@H]1CCCCO[C@@H](CN(C)C(=O)CCC(F)(F)F)[C@@H](C)CN([C@H](C)CO)C(=O)c2cc(NS(=O)(=O)c3cccs3)ccc2O1	2	8	6	22*
CSc1nnc(-c2cccc(NC(=O)c3ccccc3)c2)n1C	5	-1	-3	26*
O=C(CSc1ccc(Cl)cc1)N1CCN(c2ccc(Cl)cc2[N+](=O)[O-])CC1	7	-1	0	22*

Source: PubChem
